Experimental data from different studies.
Target: MAP kinase-activated protein kinase 5 (MAPKAPK5, Homo sapiens, UniProt Q8IW41)
Residues used in one study (Q8IW41 1-473): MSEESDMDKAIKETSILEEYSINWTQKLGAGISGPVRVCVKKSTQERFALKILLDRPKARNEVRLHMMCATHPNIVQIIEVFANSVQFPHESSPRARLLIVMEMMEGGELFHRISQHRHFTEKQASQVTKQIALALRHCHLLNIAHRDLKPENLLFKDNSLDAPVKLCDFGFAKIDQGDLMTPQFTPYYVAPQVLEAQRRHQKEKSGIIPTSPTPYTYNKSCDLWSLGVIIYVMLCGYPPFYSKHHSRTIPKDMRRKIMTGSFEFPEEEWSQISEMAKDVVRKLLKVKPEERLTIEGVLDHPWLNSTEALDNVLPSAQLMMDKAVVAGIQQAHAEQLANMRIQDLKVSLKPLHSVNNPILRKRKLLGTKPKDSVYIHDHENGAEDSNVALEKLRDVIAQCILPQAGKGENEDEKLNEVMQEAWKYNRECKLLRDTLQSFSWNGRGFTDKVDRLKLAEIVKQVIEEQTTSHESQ

Nc1cnc(N2CCc3cc(S(=O)(=O)Nc4c(F)cc(Cl)cc4F)cc(N4CCCC4=O)c32)nc1 — remaining binding (cell-free assay; competition with immobilised ligand; 1 µM): 92%
Cn1c(=O)n(-c2ccc(C(C)(C)C#N)cc2)c2c3cc(-c4cnc5ccccc5c4)ccc3ncc21 — remaining activity (enzyme activity; inhibitor; 10 µM): 93%
CNC(=O)c1cc(Oc2ccc(NC(=O)Nc3ccc(Cl)c(C(F)(F)F)c3)cc2)ccn1 — inhibition (enzyme activity; inhibitor; 10 µM): 66%
O=C1CCc2cc(Nc3cc(OC4CCOCC4)c([N+](=O)[O-])cc3Cl)ccc2N1 — remaining binding (cell-free assay; competition with immobilised ligand; 1 µM): 78%
Cc1cc(NC(=O)c2cccc3cc(-c4cccc5[nH]nc(N)c45)ccc23)ccc1F — activity vs control (enzyme activity; inhibitor; 0.1 µM): 103%
CCCOc1ccc(OC)c(F)c1C(=O)c1ccc(C(=O)N[C@@H]2CNC[C@H]2NC(=O)c2ccc3[nH]ncc3c2)cc1 — remaining activity (enzyme activity; inhibitor; 10 µM): 91%
Oc1ccc(-c2nc(-c3ccncc3)c(-c3ccc(F)cc3)[nH]2)cc1 — remaining signal (cell-free assay; 0.5 µM): 102%
COc1cc2ncnc(Nc3ccc(Oc4ccccc4)c(C)c3C)c2cc1OC — inhibition (enzyme activity; inhibitor; 1 µM): -1%
C[C@H](c1ccc(F)cc1)N(Cc1cccc(C(=O)O)c1)C(=O)c1cnc2ccccc2c1 — remaining binding (cell-free assay; competition with immobilised ligand; 1 µM): 96%
Cn1cnc(Br)c1C1=CN(c2ncnc3[nH]cnc23)CCS1 — inhibition (enzyme activity; inhibitor; radiometric; 2 µM): 15.2%
COc1cc(Cl)c(C(=O)N[C@@H](CN[C@H]2CC[C@@H](N)CC2)Cc2ccc(C#N)cc2)cc1-c1ccc(CN[C@H](C)c2ccc(C)cc2)o1 — remaining activity (enzyme activity; inhibitor; 1 µM): 89%
COc1cc(/C=C/C(=O)CC(=O)/C=C/c2ccc(O)c(OC)c2)ccc1O — activity vs control (enzyme activity; inhibitor; 1 µM): 101%
FC(F)(F)Oc1cccc(-c2cnc3ccc(-c4ccncc4)nn23)c1 — activity vs control (enzyme activity; inhibitor; radiometric; 5 µM): 85%
CNCc1ccc(-c2cc(-c3nc(-c4ccc(S(=O)(=O)C(C)C)cc4)cnc3N)on2)cc1 — inhibition (enzyme activity; inhibitor; 0.4 µM): 0%
CO[C@@H](C)c1c(Nc2ccc([C@H](N(C)C(=O)C3CCS(=O)(=O)CC3)C(F)(F)F)cc2)cnc2cc(Cl)nn12 — remaining binding (cell-free assay; competition with immobilised ligand; 1 µM): 100%
Cc1ccc(Nc2nccc(N(C)c3ccc4c(C)n(C)nc4c3)n2)cc1S(N)(=O)=O — inhibition (enzyme activity; inhibitor; 0.3 µM): -3%
Oc1cccc(-c2nc(N3CCOCC3)c3oc4ncccc4c3n2)c1 — remaining activity (enzyme activity; inhibitor; 10 µM): 77%
CNC(=O)Nc1ccc2c(c1)CC[C@@]21OC(=O)N(CC(=O)N(Cc2ccc(F)cc2)[C@@H](C)C(F)(F)F)C1=O — remaining binding (cell-free assay; competition with immobilised ligand; 1 µM): 82%
CN1CC(Oc2cnc(C#N)cc2-c2ccn3nc(NC(=O)C4CC4)cc3c2)C1 — inhibition (enzyme activity; inhibitor; 1 µM): -14%
C[C@H](NC(=O)c1cnc2n1[C@](C)(Cc1ccc(C#N)cc1)C(=O)N2c1cc(Cl)c(F)c(Cl)c1)C(=O)NC1(c2ccccn2)CC1 — remaining binding (cell-free assay; competition with immobilised ligand; 1 µM): 96%
COc1ccc(COc2ccc(Cc3cnc(N)nc3N)cc2OC)cc1 — remaining signal (cell-free assay; 0.5 µM): 87.5%
CCCS(=O)(=O)Nc1ccc(F)c(C(=O)c2c[nH]c3ncc(-c4ccc(Cl)cc4)cc23)c1F — inhibition (enzyme activity; inhibitor; 1 µM): < 10%
CC(C)(C)C(=O)c1sc(NC2CCCCC2)nc1N — remaining activity (enzyme activity; inhibitor; 10 µM): 103%
Nc1ncnc2occ(-c3ccc(NC(=O)Nc4cc(C(F)(F)F)ccc4F)cc3)c12 — remaining signal (cell-free assay; inhibitor; 20 µM): 58%
N#CCCc1ccc2c(c1)-c1[nH]c3ccc([N+](=O)[O-])cc3c1CC(=O)N2 — remaining signal (cell-free assay; 0.5 µM): 94.3%
CC(C)(C)c1nc2c(s1)c1nc(N)ncc1c1ccc(NS(=O)(=O)c3c(F)cccc3F)c(F)c12 — remaining activity (enzyme activity; inhibitor; radiometric; 1 µM): 83%
Cc1nc(Cc2cccc(C(F)(F)F)c2)sc1-c1ccc(C(N)=O)nc1 — remaining binding (cell-free assay; competition with immobilised ligand; 1 µM): 100%
O=C1Nc2ccc(Cl)cc2C1=Cc1cc(Cl)c(O)c(Cl)c1 — remaining signal (cell-free assay; 0.5 µM): 92.4%
O=C(Nc1cnn(-c2csc(C(=O)NC3COC3)c2)c1)Nc1ccccc1Cl — remaining activity (enzyme activity; inhibitor; 5 µM): 92.8%
O=c1nc(-c2ccccn2)sc2ccccc12 — remaining binding (binding; competition with immobilised ligand; 1 µM): 92%
COc1cc(Nc2cnc(C#N)c(O[C@H](C)CN(C)C)n2)ncc1-c1cnn(C)c1 — remaining activity (enzyme activity; inhibitor; radiometric; 1 µM): 78%
Nc1nc(Nc2ccccc2)sc1C(=O)c1c(F)cccc1F — remaining activity (enzyme activity; inhibitor; 10 µM): 63%
Cc1cnc(NC2CCOCC2)nc1-n1cnc(C(=O)NC(CN)c2cc(F)cc(Cl)c2)c1 (stereo not shown) — remaining activity (enzyme activity; inhibitor; radiometric; 1 µM): 114%
Cc1ccc(C(=O)Nc2ccc(CN3CCN(C)CC3)c(C(F)(F)F)c2)cc1C#Cc1cnc2cccnn12 — remaining activity (enzyme activity; inhibitor; 23.5 nM): 84%
